Measured values: ChEMBL document CHEMBL1128434, “Gonadotropin-releasing hormone antagonists: novel members of the azaline B family” (1995)
Each block holds one compound with its values, some of them ahead of it.

Experiments:
Rattus norvegicus [1] = species: Rattus norvegicus; experiment: Effect in the anti ovulatory assay (AOA) in rats expressed as no. of rats ovulating/No of rats treated at 50 mg; 4/4; assay type: functional
[2] = molecular target: T1, Gonadotropin-releasing hormone receptor (Rattus norvegicus) (UniProt P30969); experiment: In vitro potency to inhibit GnRH-mediated LH secretion by cultured pituitary cells relative to [Ac-delta-Pro1,DFpa2,DTrp36]GnRH.; assay type: functional, cell-based; details: Pituitary gland cell
T1 sequence (whole entry): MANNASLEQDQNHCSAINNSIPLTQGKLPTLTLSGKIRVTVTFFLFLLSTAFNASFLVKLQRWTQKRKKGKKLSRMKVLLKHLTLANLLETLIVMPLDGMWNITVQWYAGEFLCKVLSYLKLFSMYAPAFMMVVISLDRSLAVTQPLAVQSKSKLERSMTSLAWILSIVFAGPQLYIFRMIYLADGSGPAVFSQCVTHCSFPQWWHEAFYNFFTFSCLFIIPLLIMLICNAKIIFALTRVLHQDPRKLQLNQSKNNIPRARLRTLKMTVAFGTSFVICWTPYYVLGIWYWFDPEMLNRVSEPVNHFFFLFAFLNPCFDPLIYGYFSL
In short: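 Dispersed rat pituitary cells in culture; antagonist inhibition of GnRH-stimulated LH secretion. Potency expressed relative to standard antagonist [Ac-Δ3Pro1,D4FPhe2,DTrp3,6]GnRH taken as 1.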

Rattus norvegicus [3] = species: Rattus norvegicus; experiment: Effect in the anti ovulatory assay (AOA) in rats expressed as no. of rats ovulating/No of rats treated at 1.0 mg; 6/6; assay type: functional
Rattus norvegicus [4] = species: Rattus norvegicus; experiment: Effect in the anti ovulatory assay (AOA) in rats expressed as no. of rats ovulating/No of rats treated at 2.5 mg; 0/9; assay type: functional
Rattus norvegicus [5] = species: Rattus norvegicus; experiment: Duration of action measured using castrated male rat assay to inhibit luteinizing hormone release.; fully active at 48 hr but not at 72 hr; assay type: functional
Rattus norvegicus [6] = species: Rattus norvegicus; experiment: Effect in the anti ovulatory assay (AOA) in rats expressed as no. of rats ovulating/No of rats treated at 1.0 mg; 0/7; assay type: functional
[7] = molecular target: T1, Gonadotropin-releasing hormone receptor (Rattus norvegicus); experiment: Duration of action measured using castrated male rat assay to inhibit luteinizing hormone release.; fully active at 72 hr; assay type: functional
Rattus norvegicus [8] = species: Rattus norvegicus; experiment: Effect in the anti ovulatory assay (AOA) in rats expressed as no. of rats ovulating/No of rats treated at 10 mg; 1/6; assay type: functional
Rattus norvegicus [9] = species: Rattus norvegicus; experiment: Effect in the anti ovulatory assay (AOA) in rats expressed as no. of rats ovulating/No of rats treated at 2.5 mg; 3/7; assay type: functional
Rattus norvegicus [10] = species: Rattus norvegicus; experiment: Effect in the anti ovulatory assay (AOA) in rats expressed as no. of rats ovulating/No of rats treated at 1.0 mg; 3/11; assay type: functional
Rattus norvegicus [11] = species: Rattus norvegicus; experiment: Effect in the anti ovulatory assay (AOA) in rats expressed as no. of rats ovulating/No of rats treated at 0.5 mg; 4/4; assay type: functional
Rattus norvegicus [12] = species: Rattus norvegicus; experiment: Effect in the anti ovulatory assay (AOA) in rats expressed as no. of rats ovulating/No of rats treated at 1.0 mg; 5/5; assay type: functional
Rattus norvegicus [13] = species: Rattus norvegicus; experiment: Effect in the anti ovulatory assay (AOA) in rats expressed as no. of rats ovulating/No of rats treated at 2.5 mg; 4/8; assay type: functional

- Relative potency [2]: 0.1
SMILES: CC(=O)N[C@H](Cc1ccc2ccccc2c1)C(=O)N[C@H](Cc1ccc(Cl)cc1)C(=O)N[C@H](Cc1cccnc1)C(=O)N[C@@H](CO)C(=O)N[C@@H](Cc1ccc(NC(=O)Nc2ccccc2Cl)cc1)C(=O)N[C@H](Cc1ccc(NC(=O)Nc2ccccc2Cl)cc1)C(=O)N[C@@H](CC(C)C)C(=O)N[C@@H](CCCCNC(C)C)C(=O)N1CCC[C@H]1C(=O)N[C@H](C)N
- No. of rats ovulated (Rattus norvegicus [1]): 4

SMILES: CC(=O)N[C@H](Cc1ccc2ccccc2c1)C(=O)N[C@H](Cc1ccc(Cl)cc1)C(=O)N[C@H](Cc1cccnc1)C(=O)N[C@@H](CO)C(=O)N[C@@H](Cc1ccc(Nc2n[nH]c(N)n2)cc1)C(=O)N[C@H](Cc1ccc(Nc2n[nH]c(N)n2)cc1)C(=O)N[C@@H](Cc1ccccc1)C(=O)N[C@@H](CCCCNC(C)C)C(=O)N1CCC[C@H]1C(=O)N[C@H](C)N
- No. of rats ovulated (Rattus norvegicus [3]): 6
- No. of rats ovulated (Rattus norvegicus [4]): 0
- Duration of action (Rattus norvegicus [5]): Intermediate

- Duration of action [7]: 72 h
- Relative potency [2]: 1.3
SMILES: CC(=O)N[C@H](Cc1ccc2ccccc2c1)C(=O)N[C@H](Cc1ccc(Cl)cc1)C(=O)N[C@H](Cc1cccnc1)C(=O)N[C@@H](CO)C(=O)N[C@@H](Cc1ccc(Nc2n[nH]c(N)n2)cc1)C(=O)N[C@H](Cc1ccc(Nc2n[nH]c(N)n2)cc1)C(=O)N[C@@H](CC(C)C)C(=O)N[C@@H](CCCCNC(C)C)C(=O)N1CCC[C@H]1C(=O)N[C@H](C)N
- No. of rats ovulated (Rattus norvegicus [6]): 0

SMILES: CC(=O)N[C@H](Cc1ccc(N)cc1)C(=O)N[C@H](Cc1ccc(Cl)cc1)C(=O)N[C@H](Cc1cccnc1)C(=O)N[C@@H](CO)C(=O)N[C@@H](Cc1ccc(Nc2n[nH]c(N)n2)cc1)C(=O)N[C@H](Cc1ccc(Nc2n[nH]c(N)n2)cc1)C(=O)N[C@@H](CC(C)C)C(=O)N[C@@H](CCCCNC(C)C)C(=O)N1CCC[C@H]1C(=O)N[C@H](C)N
- No. of rats ovulated (Rattus norvegicus [8]): 1

- Relative potency [2]: 1.1
SMILES: CC(=O)N[C@H](Cc1ccc2ccccc2c1)C(=O)N[C@H](Cc1ccc(Cl)cc1)C(=O)N[C@H](Cc1cccnc1)C(=O)N[C@@H](CO)C(=O)N[C@@H](Cc1ccc(Nc2n[nH]c(N)n2)cc1)C(=O)N[C@H](Cc1ccc(Nc2n[nH]c(N)n2)cc1)C(=O)N[C@@H](CC(C)C)C(=O)N[C@@H](Cc1ccc(CNC(C)C)cc1)C(=O)N1CCC[C@H]1C(=O)N[C@H](C)N
- No. of rats ovulated (Rattus norvegicus [9]): 3

SMILES: CC(=O)N[C@H](Cc1cnc2ccccc2c1)C(=O)N[C@H](Cc1ccc(Cl)cc1)C(=O)N[C@H](Cc1cccnc1)C(=O)N[C@@H](CO)C(=O)N[C@@H](Cc1ccc(Nc2n[nH]c(N)n2)cc1)C(=O)N[C@H](Cc1ccc(Nc2n[nH]c(N)n2)cc1)C(=O)N[C@@H](CC(C)C)C(=O)N[C@@H](CCCCNC(C)C)C(=O)N1CCC[C@H]1C(=O)N[C@H](C)N
- No. of rats ovulated (Rattus norvegicus [10]): 3
- No. of rats ovulated (Rattus norvegicus [11]): 4

SMILES: CC(=O)N[C@H](Cc1ccc2ccccc2c1)C(=O)N[C@H](Cc1ccc(Cl)cc1)C(=O)N[C@H](Cc1cccnc1)C(=O)N[C@@H](CO)C(=O)N[C@@H](Cc1ccc(NC(=O)CCl)cc1)C(=O)N[C@H](Cc1ccc(NC(=O)CCl)cc1)C(=O)N[C@@H](CC(C)C)C(=O)N[C@@H](CCCCNC(C)C)C(=O)N1CCC[C@H]1C(=O)N[C@H](C)N
- No. of rats ovulated (Rattus norvegicus [12]): 5
- No. of rats ovulated (Rattus norvegicus [13]): 4
